Assay results of several laboratories.
Protocols differ between the studies behind these lines.

CC(C)[C@@H]1NC(=O)[C@@H](CCCNC(=N)N)NC(=O)[C@H]([C@@H](C)O)NC(=O)[C@@H](C)NC(=O)[C@H](Cc2ccccc2)NC(=O)[C@@H](Cc2ccccc2)NC1=O  haemolysis (haemolysis; human; 100 µM): < 10%
C[C@]1(O)CCCN(c2nc(Nc3ccc(S(=O)(=O)N[C@H]4CC[C@H](CN5CCN(c6ccc(C7CCC(=O)NC7=O)c(F)c6)CC5)CC4)cc3F)ncc2C(F)(F)F)C1 (stereo partly shown)  clearance (rat, plasma; intravenous, 2 mg/kg): 6 mL/min/kg
CO[C@H]1C[C@H](O[C@@H]2/C(C)=C/C[C@@H]3C[C@@H](C[C@]4(CC[C@H](C)[C@@H](C5CCCCC5)O4)O3)OC(=O)[C@@H]3C=C(C)/C(=N/O)[C@H]4OC/C(=C\C=C\[C@@H]2C)[C@]43O)O[C@@H](C)[C@@H]1O  haemolysis (haemolysis; human; 50 µM, 3 h): > 18%
C[C@]1(O)CCCN(c2nc(Nc3ccc(S(=O)(=O)N[C@@H]4CCN(CC5CCN(c6ccc(C7CCC(=O)NC7=O)cc6F)CC5)C[C@H]4F)cc3F)ncc2C(F)(F)F)C1 (stereo partly shown)  clearance (rat, plasma; intravenous, 2 mg/kg): 12 mL/min/kg
CC(C)[C@@H]1NC(=O)[C@@H](CCCNC(=N)N)NC(=O)[C@H]([C@@H](C)O)NC(=O)[C@@H](CCCCN)NC(=O)[C@H](Cc2ccccc2)NC(=O)[C@@H](Cc2ccccc2)NC1=O  haemolysis (haemolysis; human; 100 µM): < 10%
C[C@H]1Oc2cc(cnc2N)-c2c(nn(C)c2C#N)CN(C)C(=O)c2ccc(F)cc21  CL/F (male Sprague-Dawley rat, plasma; oral, 50 mg/kg, single dose): 16.7 mL/min/kg
CCCc1nc2c(C)cc(-c3nc4ccccc4n3C)cc2n1Cc1ccc(-c2ccccc2C(=O)O)cc1  CL/F (male Sprague-Dawley rat, plasma; oral, 8 mg/kg, single dose): 78 mL/min/kg
CC(C)[C@H](N)C(=O)N[C@H](Cc1ccccc1)C(=O)N[C@@H](Cc1ccccc1)C(=O)N[C@H](CCCN)C(=O)N[C@H](C(=O)N[C@H](CCCNC(=N)N)C(=O)O)[C@@H](C)O  haemolysis (haemolysis; human; 100 µM): < 10%
CCCCCCCCNC(C)C(O)c1ccc(SC(C)C)cc1 (stereo not shown)  haemolysis (haemolysis; human; 50 µM, 3 h): > 18%
C[C@]1(O)CCCN(c2nc(Nc3ccc(S(=O)(=O)N[C@H]4CC[C@H](CN5CCN(c6ccc(C7CCC(=O)NC7=O)cc6F)CC5)CC4)cc3F)ncc2C(F)(F)F)C1 (stereo partly shown)  clearance (rat, plasma; intravenous, 2 mg/kg): 12 mL/min/kg
